Results on six molecules are retold here after article PMC9514665 (Neuropharmacology, 2021).

Where “and” joins values, the source holds several entries; their conditions need not be identical. Equal values may be shown once. Read-outs that look alike come from different tables or passages of the source. Marks after values point to notes of the source that are not given here.

Data set [1] can be described thus: Pharmacokinetic analysis in mouse plasma and brain after i.p. injection. The format is in vivo.
For data set [2], the system named is F1.Scn1a^+/− mice. The data set is described as follows: Hyperthermia-induced seizures. The format is in vivo, mouse. The essentials:
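Male and female F1.Scn1a+/− mice at P14–16 received i.p. dosing (10 mL/kg; vehicle ethanol:Tween 80:saline 1:1:18). A rectal probe was inserted 15 min before the post-dose time point (30 or 60 min, set by PK), followed by 5-min acclimation. Core temperature was raised 0.5°C every 2 min until first clonic convulsion with loss of posture, or to 42.5°C with a 3-min hold. n = 17–22 per group; logrank Mantel-Cox.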

The format of data set [3] is in vivo, mouse. The conditions noted are these: for Plasma Concentration: 30 min; for Plasma Concentration / concentration at 60 min: F1.Scn1a^+/− mice; for concentration at 60 min: both, F1.Scn1a+/−, mouse, in vivo, Plasma Concentration.
The nature of a further data set: Aqueous solubility. The data set is classed as physicochemical.
Data set [4] is described as follows: Oral bioavailability after subchronic oral administration. To be noted: sufficient plasma concentrations not achieved. The format is in vivo, mouse.
For data set [5], the target named is CB1 receptor. The conditions noted are these: ref Laprairie et al., 2017; cited from earlier work.
For data set [6], the system named is Genetic Absence Epilepsy Rats from Strasbourg (GAERS). To be noted: ref Roebuck et al., 2021, cited from earlier work.
The next data set relates to wildtype mice. The conditions noted are these: 10 mg/kg; ref Laprairie et al., 2019; cited from earlier work.
The test system of data set [7] is CB1 receptor. The conditions noted are these: repeated exposure to low doses, ref Ghosh et al., 2013, Kinsey et al.; cited from earlier work.
In data set [8] the test system is F1.Scn1a^+/− mice. The conditions noted are these: 2017, cited from earlier work.
In another data set the test system is neuropathic pain model. The conditions noted are these: combined with the MAGL inhibitor JZL184; ref Slivicki et al., 2018; cited from earlier work.
Data set [9] is classed as in vivo, mouse. To be noted: 350 mg/kg chow, subchronic oral.
Data set [10] deals with F1.Scn1a^+/− mice. Put plainly: Spontaneous seizures and survival. The format is in vivo, mouse. To be noted: 350 mg ABX-1431/kg chow. The method in brief:
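Male and female F1.Scn1a+/− mice had one hyperthermia-induced seizure at P18, then were randomised to untreated or 350 mg/kg medicated chow made from irradiated powdered diet. Continuous 60-h video recording was used to count and score spontaneous GTCS. Treatment continued to P30 for survival. Fisher's exact test covered seizure-free and hindlimb-extension proportions, Mann-Whitney covered frequency, and logrank covered survival.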

In data set [11] the test system is 2-arachidonoylglycerol (2-AG). Put plainly: Hippocampal 2-AG concentrations after ABX-1431 treatment. The data set is classed as in vivo, mouse. The conditions noted are these: F1.Scn1a^+/− mice.
The next data set concerns anandamide (AEA). The data set is described as follows: Hippocampal anandamide concentrations after ABX-1431 treatment. The data set is classed as in vivo, mouse. To be noted: acute i.p. treatment; F1.Scn1a^+/− mice. The essentials: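 Acute i.p. dosing of F1.Scn1a+/− mice in ethanol:Tween 80:saline (1:1:18), 10 mL/kg. Whole brains were taken 60 min post-dose after hyperthermia testing, by cervical dislocation without anaesthesia, and snap frozen. Hippocampi were Dounce-homogenised and spun at 20,000g for 30 min at 4°C. Supernatant underwent dichloromethane:methanol (2:1)/0.88% KCl liquid-liquid extraction on ice, avoiding plastics. Analysis was by UHPLC-triple quadrupole LC-MS/MS against external calibration curves. 2-AG: Brown-Forsythe ANOVA, Dunnett's T3. Anandamide: Kruskal-Wallis.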

In data set [12] the test system is CB1 receptor. The data set is described as follows: Hippocampal CB1 receptor expression by immunoblotting after subchronic treatment. The format is in vivo, mouse. To be noted: subchronic 350 mg ABX-1431/kg chow; F1.Scn1a^+/− mice; p = 0.0077. The method in brief:
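Hippocampi from F1.Scn1a+/− mice, untreated or fed 350 mg/kg chow, were Dounce-homogenised in buffered 0.32 M sucrose. Membranes were isolated by sequential 2,000g and 20,000g spins at 4°C and protein quantified by Bradford. Membrane protein (20 μg) was run on 10% SDS-PAGE and transferred to PVDF. Rabbit anti-CB1 was detected with fluorescent secondaries (1:20,000). Densitometry was normalised to β-tubulin; Student's t-test.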

Setting [13] is: brain, wildtype mice, 5 mg/kg i.p.
Where [14] appears, read: brain, wildtype mice, 5 mg/kg i.p., converted from ng/mg brain assuming density of 1 g/mL.
Where [15] appears, read: plasma, wildtype mice, 5 mg/kg i.p.

The AUC is concentration integrated over time. Read a high AUC as high exposure. What is called Cmax is the highest concentration seen after dosing. As a reminder, the EC50 is the concentration that produces a half-maximal response. As to `O=[N+]([O-])C[C@@H](c1ccccc1)c1c(-c2ccccc2)[nH]c2ccccc12` [GAT229], the t1/2 in data set [1] (setting [13]) amounted to 53 min; in data set [1] (setting [15]), 45 min. For the same molecule, the tmax in data set [1] (setting [13]) and in data set [1] (setting [15]) was 30 ng/mL in each case. Also, the AUC is 85 ^* μg min/mL in data set [1] (setting [14]) and 74 µg·min/mL in data set [1] (setting [15]). Also, the values for the Cmax in [1] (setting [14]) and in [1] (setting [15]) were 888 ± 90 ng/mL and 858 ± 167 ng/mL, respectively. This molecule registered a brain-plasma in data set [1] (wildtype mice, 5 mg/kg i.p.) of 110%. Further, in data set [1] (wildtype mice, 5 mg/kg i.p.), the brain-plasma ratio came to 1.1. Also, the “temperature threshold for thermally-induced seizures (GTCS)” value in the data set on F1.Scn1a^+/− mice [2] (30 mg/kg i.p., vehicle 41.1 ± 0.1°C, p = 0.0152) was 41.7 ± 0.2 °C; in the data set on F1.Scn1a^+/− mice [2] (100 mg/kg i.p., vehicle 41.1 ± 0.1°C, p = 0.0059), 41.8 ± 0.1 °C. In addition, the “Plasma Concentration” value stood at 900 ± 100 ng/mL in data set [3] (10 mg/kg i.p.), 2600 ± 500 ng/mL in data set [3] (30 mg/kg i.p. (suspension)) and 3200 ± 200 ng/mL in data set [3] (100 mg/kg i.p. (suspension)). In data set [3] (30 and 100 mg/kg doses), the “Plasma concentrations in experimental animals” value was 7.6–9.3 μM and 2.6–3.2 μg/mL. Besides, in data set [3] (co-treatment GAT229 + ABX-1431 (30 mg/kg + 10 mg/kg)), the “Plasma Concentration of GAT229” value is 2300 ± 300 ng/mL. For the same molecule, the aqueous solubility entry in “Aqueous solubility” is on record as “poor”. In data set [4], the oral bioavailability result is “poor”. Moreover, at CB1 receptor [5], the EC50 is approximately 295 nM. For the same molecule, in [6] (GAERs model), the “association with sedation or catalepsy” value is “not associated”. In addition, in data set [6], the “effect against absence seizures” value was “anticonvulsant effects”. Further, the “effect on locomotor activity” value in the data set on wildtype mice was “reduced”.
As for `O=C(Oc1ccc([N+](=O)[O-])cc1)N1CCC(C(O)(c2ccc3c(c2)OCO3)c2ccc3c(c2)OCO3)CC1` [JZL184], in the data set with CB1 receptor [7], the “CB1 receptor downregulation and desensitization” value was “does not occur”.
On to `C=C(C)[C@@H]1CCC(C)=C[C@H]1c1c(O)cc(CCCCC)cc1O` [CBD, cannabidiol], for which the “effective dose in this model” value in the data set on F1.Scn1a^+/− mice [8] (ref Anderson et al., 2020, 2019a, Kaplan et al.) is given as 100 mg/kg.
In the case of `CN1C(=O)CC(=O)N(c2ccccc2)c2cc(Cl)ccc21` [clobazam], the “effective dose in this model” value in the data set on F1.Scn1a^+/− mice [8] (ref Anderson et al., 2019a, Hawkins et al.) is 1 mg/kg.
For the molecule `O=[N+]([O-])CC(c1ccccc1)c1c(-c2ccccc2)[nH]c2ccccc12` (stereo not shown) [GAT211], the antinociceptive effect entry with neuropathic pain model is “synergistic”.
Broadly, the half-life is the time needed for the level to fall by half in the phase considered. A high value points to slow loss. In [1] (mouse, in vivo, ip, 5 mg/kg), `O=C(OC(C(F)(F)F)C(F)(F)F)N1CCN(Cc2ccc(C(F)(F)F)cc2N2CCCC2)CC1` [ABX-1431] had an area under the curve (AUC) of 29 µg·min/mL. Moreover, the Cmax was determined as 317 ± 40 ng/mL in data set [1] (mouse, in vivo, ip, 5 mg/kg) and 468 ± 40 ng/mL in [1] (mouse, in vivo, ip, 5 mg/kg, Cmax). For the same molecule, the “brain half-life (in words)” value in data set [1] (mouse, in vivo, ip, 5 mg/kg) is given as “prolonged”. In data set [1] (mouse, in vivo, ip, 5 mg/kg), this molecule displayed a half-life of 47 min. Also, the “temperature threshold for thermally-induced seizures (GTCS)” value in the data set on F1.Scn1a^+/− mice [2] (10 mg/kg i.p., vehicle 40.6 ± 0.1°C, p = 0.0008) is 41.3 ± 0.2 °C. In addition, the figures for the concentration at 60 min in [3] (3 mg/kg i.p.), in data set [3] (10 mg/kg i.p.) and in data set [3] (30 mg/kg i.p.) were 198 ± 31 ng/mL, 373 ± 53 ng/mL and 883 ± 114 ng/mL, respectively. In data set [9], the “Plasma Concentration” value lay within 170 to 394 ng/mL. The “survival compared with untreated controls” value in the data set on F1.Scn1a^+/− mice [10] (P18 to P30, p = 0.6803) was “not different”. Also, in the data set with F1.Scn1a^+/− mice [10] (60-h recording, vs untreated, p = 0.0064), the “effect on spontaneous seizure (GTCS) frequency” value is “significantly increase”. Moreover, the “proportion of seizures that progressed to full hindlimb extension” value in the data set on F1.Scn1a^+/− mice [10] (93/272 seizures, untreated 45/83 (54%), p = 0.0011) is on record as 34%. Further, the “effect on proportion of mice that exhibited seizures” value in the data set on F1.Scn1a^+/− mice [10] (vs untreated, p = 0.6562) is “did not affect”. Moreover, the “hippocampal 2-AG concentrations relative to vehicle-treated mice” value in data set [11] (acute 10 mg/kg i.p.) came to 8 fold. The “hippocampal 2-AG concentrations increase” value in data set [11] (acute 30 mg/kg i.p.) was determined as 13 fold; in data set [11] (subchronic oral (350 mg/kg chow)), 15 fold. The “effect on hippocampal anandamide concentrations” value in the data set with anandamide (AEA) is reported as “not affected”. Besides, the “effect on hippocampal CB1 receptor expression” value in the data set on CB1 receptor [12] is “significantly lowered”.
